Assay results as given in ChEMBL document CHEMBL1833920, “Antimalarial activity of imidazo[2,1-a]isoindol-5-ol derivatives and related compounds” (Eur J Med Chem, 2011).

How the values were obtained:
Plasmodium falciparum [1] = assay: Antiplasmodial activity against chloroquine-sensitive Plasmodium falciparum 3D7 infected in human O positive erythrocytes after 48 hrs by SYBR green-I based fluorescence assay; assay type: functional, organism-based; conditions: 3D7, 48 h
In short: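 3D7 was cultured at 37 °C, 5% CO₂, in O+ human erythrocytes at 5% hematocrit, in RPMI 1640 with 2% human serum, 0.2% NaHCO₃, 0.5% Albumax II, hypoxanthine and gentamicin. Cultures were sorbitol-synchronized (mostly late rings/early trophozoites). Drugs from DMSO stocks were serially diluted in triplicate wells (final DMSO ≤0.001%) and incubated 48 h. Read-out was SYBR Green I in lysis buffer, 1 h dark RT, ex 485/em 530 nm. EC₅₀ was taken as 50% fluorescence reduction, as the mean of triplicate experiments.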

Plasmodium falciparum [2] = assay: Ratio of chloroquine IC50 to Compound IC50 for chloroquine-sensitive Plasmodium falciparum 3D7; assay type: functional
[3] = Intestinal absorption in human; assay type: ADME, organism-based; conditions: in vivo, read-out: HIA
[4] = Plasma protein binding in human; assay type: ADME, organism-based
[5] = Cytotoxicity against african green monkey CV1 cells; assay type: cell-based, CV-1; conditions: chlorocebus aethiops
Plasmodium berghei [6] = assay: Antimalarial activity against Plasmodium berghei NK65 infected in Swiss mouse assessed as inhibition of parasitemia at 50 mg/kg, ip administered 2 hrs postinfection daily for 4 days measured on day 5; assay type: functional; conditions: route intraperitoneal
In short: (§1)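 Swiss male mice (20 ± 2 g) were infected on day 0 with 10⁷ parasitized cells, in groups of five. Dosing was i.p. at 50 or 25 mg/kg/day from day 0 (2 h post-infection) to day 3. Parasitemia on day 4 was counted from Giemsa-stained tail thin smears (≥9000 RBC, 1000×). Results were compared with untreated and CQ 5 mg/kg/day controls, and % inhibition was calculated relative to untreated parasitemia.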

Mus musculus = assay: Toxicity in Plasmodium berghei NK65 infected in Swiss mouse assessed as mouse mortality at 50 mg/kg, ip administered 2 hrs postinfection daily for 4 days measured on day 5; assay type: organism-based; design: dose 50 mg/kg, route intraperitoneal; conditions: in vivo
In short: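 Swiss male mice (20 ± 2 g) were infected on day 0 with 10⁷ parasitized cells and kept in groups of five. Compound was given i.p. at 50 mg/kg/day, starting 2 h after infection on day 0 and continuing through day 3. Untreated (blank) and chloroquine (5 mg/kg/day) groups served as controls.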

Plasmodium berghei [7] = assay: Antimalarial activity against Plasmodium berghei NK65 infected in Swiss mouse assessed as inhibition of parasitemia at 25 mg/kg, ip administered 2 hrs postinfection daily for 4 days measured on day 5; assay type: functional; conditions: route intraperitoneal; in short: as §1

IC50 (Plasmodium falciparum [1]) | Fa [3] | fraction unbound [4] | Compound | Ratio IC50 (Plasmodium falciparum [2]) | CC50 [5] | inhibition in vivo at 50 mg/kg (Plasmodium berghei [6]) | Activity (Mus musculus) | inhibition in vivo at 25 mg/kg (Plasmodium berghei [7])
4.2 µM | – | – | OC1(Cc2ccc(F)cc2)c2ccccc2C2=NCCN21 (stereo unspecified) | <1 | – | – | – | –
0.06 µM | > 95% | > 0.1 | CSc1ccc(CC2(O)c3ccccc3C3=NCCN32)cc1 (stereo unspecified) | 16.7 | > 24 µM | 84% | – | –
> 35 µM | – | – | COc1ccccc1CC1(O)c2ccccc2C2=NCCN21 (stereo unspecified) | <1 | – | – | – | –
6.6 µM | – | – | OC1(Cc2ccsc2)c2ccccc2C2=NCCN21 (stereo unspecified) | <1 | – | – | – | –
33.3 µM | – | – | OC1(Cc2ccc(F)cc2F)c2ccccc2C2=NCCN21 (stereo unspecified) | <1 | – | – | – | –
– | > 95% | > 0.1 | OC1(Cc2ccc(Cl)cc2)c2ccccc2C2=NCCN21 (stereo unspecified) | 8.3 | > 16 µM | 7% | – | –
15.6 µM | – | – | CSc1ccc(CC2(O)c3ccccc3-c3nc4cc(C)ccc4n32)cc1 (stereo unspecified) | <1 | – | – | – | –
> 35 µM | – | – | Oc1ccc(CC2(O)c3ccccc3C3=NCCN32)cc1 (stereo unspecified) | <1 | – | – | – | –
37.8 µM | – | – | OC1(Cc2ccccc2)c2ccccc2C2=NCCN21 (stereo unspecified) | <1 | – | – | – | –
> 27 µM | – | – | CSc1ccc(CC2(O)c3ccccc3-c3nc4ccccc4n32)cc1 (stereo unspecified) | <1 | – | – | – | –
> 35 µM | – | – | Oc1ccc(CC2(O)c3ccccc3C3=NCCN32)cc1Cl (stereo unspecified) | <1 | – | – | – | –
> 35 µM | – | – | OC1(Cc2cc(F)cc(F)c2)c2ccccc2C2=NCCN21 (stereo unspecified) | <1 | – | – | – | –
27.6 µM | – | – | COc1ccc(CC2(O)c3ccccc3C3=NCCN32)cc1OC (stereo unspecified) | <1 | > 30 µM | – | – | –
2.2 µM | > 95% | > 0.1 | OC1(Cc2ccc3c(c2)OCO3)c2ccccc2C2=NCCN21 (stereo unspecified) | <1 | > 32 µM | 53% | – | –
16.3 µM | – | – | OC1(Cc2cccc3ccccc23)c2ccccc2C2=NCCN21 (stereo unspecified) | <1 | > 15 µM | – | – | –
8.36 µM | – | – | COc1cccc(CC2(O)c3ccccc3C3=NCCN32)c1 (stereo unspecified) | <1 | – | – | – | –
13.5 µM | – | – | Cn1c(CC2(O)c3ccccc3C3=NCCN32)cc2ccccc21 (stereo unspecified) | <1 | – | – | – | –
13.9 µM | – | – | CSc1ccc(C=C2c3ccccc3C(=O)N2c2cc(Cl)ccc2N)cc1 (mixture of isomers) | <1 | – | – | – | –
15.2 µM | – | – | OC1(Cc2ccccc2Cl)c2ccccc2C2=NCCN21 (stereo unspecified) | <1 | – | – | – | –
10 µM | – | – | Nc1ccc(Cl)cc1N1C(=O)c2ccccc2C1=Cc1ccc2ccccc2c1 (mixture of isomers) | <1 | – | – | – | –
8.8 µM | – | – | OC1(Cc2ccc(Cl)cc2Cl)c2ccccc2C2=NCCN21 (stereo unspecified) | <1 | – | – | – | –
19.6 µM | – | – | OC1(Cc2cccs2)c2ccccc2C2=NCCN21 (stereo unspecified) | <1 | – | – | – | –
> 30 µM | – | – | OC1(Cc2ccc3ccccc3c2)c2ccccc2-c2nc3ccccc3n21 (stereo unspecified) | <1 | – | – | – | –
1.49 µM | > 95% | > 0.1 | COc1cc(CC2(O)c3ccccc3C3=NCCN32)cc(OC)c1OC (stereo unspecified) | <1 | – | < 5% | – | –
0.24 µM | > 95% | > 0.1 | COc1ccc(CC2(O)c3ccccc3C3=NCCN32)cc1 (stereo unspecified) | 4.2 | – | 23% | – | –

Compound | IC50 (Plasmodium falciparum [1]) | Fa [3] | fraction unbound [4] | Ratio IC50 (Plasmodium falciparum [2]) | CC50 [5] | inhibition in vivo at 50 mg/kg (Plasmodium berghei [6]) | Activity (Mus musculus) | inhibition in vivo at 25 mg/kg (Plasmodium berghei [7])
OC1(Cc2ccc(Cl)c(Cl)c2)c2ccccc2C2=NCCN21 (stereo unspecified) | 0.3 µM | > 95% | > 0.1 | 3.3 | – | – | Toxic | 19%
OC1(Cc2ccc3ccccc3c2)c2ccccc2C2=NCCN21 (stereo unspecified) | 0.06 µM | > 95% | > 0.1 | 16.7 | – | – | Toxic | 87%
